Experimental data from ChEMBL document CHEMBL3046885, “Toxicity of (+)- and (-)-gossypol to the plant pathogen, Rhizoctonia solani” (2002).
Several values for one entry are separate records, joined by “and”; a condition that tells them apart may be missing. Equal entries are not always repeated.

Legend:
Rhizoctonia solani [1] = assay: Antifungal activity against Rhizoctonia solani J-1 after 4 to 5 days; format: functional
Method in brief: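 Mycelial suspension of strain J-1 (grown 3-4 days at 26-28 °C in potato dextrose broth with rifampicin, macerated in buffered defined medium, pH 6.3, 125 mM glucose). Mixed 1:1 with compound in medium/DMSO; 12 wells per concentration, DMSO controls. Incubated 48 h at 26-28 °C in dark, then plated on PDA and scored visually after 4-5 days. LD100 is the lowest concentration giving no growth. At least three assays.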

Rhizoctonia solani [2] = assay: Antifungal activity against Rhizoctonia solani J-1 after 72 hr by turbimetric assay; format: functional; conditions: read-out: ED50 (the source's name)
Method in brief: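 Sieved macerated mycelium of strain J-1 was held 10 h in buffered defined medium (pH 6.3, 125 mM glucose), then mixed 1:1 with compound in medium/DMSO. Ten wells per concentration; DMSO control. Incubated at 26-28 °C in dark. OD750 was read from 72 h, every 12 h, until control OD reached 0.065-0.100. ED50 came from fractional effect versus concentration. Three plates per experiment, at least four experiments.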

`Cc1cc2c3c(c(O)c(O)c(C(C)C)c3c1)CO2` [DESOXYHEMIGOSSYPOL] was tested, and the LD100 (Rhizoctonia solani [1]) was 41 µM and the EC50 (Rhizoctonia solani [2]; Rhizoctonia solani, J-1, 72 h) was 3.52 µM.

`Cc1cc(O)c2c(C=O)c(O)c(O)c(C(C)C)c2c1` [HEMIGOSSYPOL] was tested, and the LD100 (Rhizoctonia solani [1]) was 77 µM and the EC50 (Rhizoctonia solani [2]; Rhizoctonia solani, J-1, 72 h) was 21.4 µM.

`CC1=Cc2cccc(C)c2C(=O)C1=O` [O-HIBISCANONE] was tested, and the LD100 (Rhizoctonia solani [1]) was 27 µM and the EC50 (Rhizoctonia solani [2]; Rhizoctonia solani, J-1, 72 h) was 3.76 µM.

With `Cc1cc2c(C(C)C)c(O)c(O)c(C=O)c2c(O)c1-c1c(C)cc2c(C(C)C)c(O)c(O)c(C=O)c2c1O` [GOSSYPOL] the LD100 (Rhizoctonia solani [1]) was over 106 µM, the EC50 (Rhizoctonia solani [2]; Rhizoctonia solani, J-1, 72 h) was 25.1 µM and the EC50 (Rhizoctonia solani [2]) was 24.3 µM and 23.9 µM.

Work on `COc1cc(O)c2c(C=O)c(O)c(O)c(C(C)C)c2c1` [HEMIGOSSYPOL-6-METHYL ETHER] yielded an LD100 (Rhizoctonia solani [1]) of 55 µM and an EC50 (Rhizoctonia solani [2]; Rhizoctonia solani, J-1, 72 h) of 13.1 µM.

`COc1c(C)cc2c3c(c(O)c(O)c(C(C)C)c13)CO2` [DESOXHEMIGOSSYPOL-6-METHYL ETHER] was tested, and the LD100 (Rhizoctonia solani [1]) was 40 µM and the EC50 (Rhizoctonia solani [2]; Rhizoctonia solani, J-1, 72 h) was 2.52 µM.
